Data set [1] can be described thus: Antitumor activity against human MOLM16 cells xenografted in SCID mouse assessed as tumor regression at 50 mg/kg, iv administered weekly measured after 2 weeks. Format: functional. In outline: (§1)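 SCID mice bearing MOLM-16 xenografts given compound iv once weekly at 25 or 50 mg/kg. Tumor volume and body weight measured every 2 days. Growth inhibition expressed against vehicle-treated controls.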
Background: A xenograft is tissue or cells of one species grown in another, often human tumour cells in immunodeficient mice.

Data set [2] can be described thus: Toxicity in SCID mouse xenografted with human MOLM16 cells assessed as body weight loss at 25 to 50 mg/kg, iv for 65 days. Format: organism-based. Particulars: in vivo, 1560 h, dose 25-50 mg/kg, time 65 day. In short, it runs like this:
(§2)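 SCID mice bearing MOLM-16 xenografts dosed intravenously at 25 or 50 mg/kg on a weekly schedule; vehicle 10% PEG400/90% PBS; body weight and tumor volume measured every 2 days; signs of toxicity monitored during and after treatment.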

Data set [3] has as its target T1, Signal transducer and activator of transcription 4 (Homo sapiens, UniProt Q14765).
T1 sequence (Q14765 whole entry): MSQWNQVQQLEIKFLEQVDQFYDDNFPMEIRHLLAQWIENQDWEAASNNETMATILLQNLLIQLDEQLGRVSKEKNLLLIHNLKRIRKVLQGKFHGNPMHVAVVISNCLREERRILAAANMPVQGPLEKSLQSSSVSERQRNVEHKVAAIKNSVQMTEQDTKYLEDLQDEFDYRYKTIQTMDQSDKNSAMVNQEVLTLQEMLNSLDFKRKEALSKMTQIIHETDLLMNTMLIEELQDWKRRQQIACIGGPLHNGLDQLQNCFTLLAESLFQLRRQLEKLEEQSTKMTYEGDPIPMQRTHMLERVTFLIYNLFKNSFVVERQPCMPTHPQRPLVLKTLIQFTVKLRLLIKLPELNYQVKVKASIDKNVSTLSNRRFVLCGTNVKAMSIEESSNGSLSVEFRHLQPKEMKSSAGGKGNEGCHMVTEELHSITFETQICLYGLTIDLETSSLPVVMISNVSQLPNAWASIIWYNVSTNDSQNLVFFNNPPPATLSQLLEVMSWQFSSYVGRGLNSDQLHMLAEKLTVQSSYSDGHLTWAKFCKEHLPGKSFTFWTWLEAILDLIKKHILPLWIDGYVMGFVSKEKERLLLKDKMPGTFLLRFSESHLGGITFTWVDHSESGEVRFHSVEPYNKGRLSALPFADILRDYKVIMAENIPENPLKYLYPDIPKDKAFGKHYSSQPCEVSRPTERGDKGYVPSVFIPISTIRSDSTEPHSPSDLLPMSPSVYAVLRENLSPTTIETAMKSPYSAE
In words: Binding affinity to human recombinant STAT4 assessed as dissociation constant incubated for 15 mins by biolayer interferometry. In outline: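 Biolayer interferometry with recombinant human STAT1, STAT2, STAT3, STAT4, STAT5A, STAT5B or STAT6 proteins containing their SH2 domain. Compound run in 2× serial dilutions from 200 nM. Kd taken from steady-state fitting of equilibrium responses against concentration using a 1:1 binding model.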
For orientation: BLI is a label-free optical method that tracks binding on a fibre tip over time.

Data set [4] in a line: Antitumor activity against human MOLM16 cells xenografted in SCID mouse assessed as tumor growth at 25 mg/kg, iv administered weekly measured after 2 weeks relative to control. Format: functional. In outline: as §1
Data set [5] addresses Signal transducer and activator of transcription 3 (Homo sapiens, UniProt P40763). In words: Induction of STAT3 degradation in human MOLM-16 cells for 4 hrs by western blot analysis. Format: cell-based. The conditions noted are these: molm16. In outline: (§3)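 Cells treated 4 h with compounds across 25 nM to 100 μM; STAT proteins detected by Western blot with GAPDH as loading control; STAT3 DC50 estimated by densitometry of STAT3 relative to GAPDH. Applies to MOLM-16 for all STATs, and to SU-DHL-1 and SUP-M2 for STAT3.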
A general note: In western blotting, separated proteins are transferred to a membrane and probed.

Data set [6] can be described thus: Toxicity in SCID mouse xenografted with human MOLM16 cells assessed as toxic effects at 25 to 50 mg/kg, iv for 65 days. Format: organism-based. Particulars: in vivo, 1560 h, dose 25-50 mg/kg, time 65 day. In short, it runs like this:
as §2

The test system of data set [7] is Mus musculus. In words: In vivo induction of STAT3 degradation in SCID mouse xenografted with human MOLM16 cells assessed as reduction in phosphorylated STAT3 level in tumor tissue at 50 mg/kg, iv measured after 24 hrs by immunoblotting analysis. Format: functional, organism-based. In outline: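 SCID mice bearing MOLM-16 or SU-DHL-1 xenografts given a single iv dose of 50 mg/kg or dosing vehicle. Tumor lysates immunoblotted for p-STAT3 Y705 and total STAT3 at time points up to 48 h (MOLM-16) and 24 h (SU-DHL-1).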

Data set [8] relates to Mus musculus. In words: In vivo induction of STAT6 degradation in SCID mouse xenografted with human MOLM16 cells assessed as reduction in STAT6 in tumor tissue at 50 mg/kg, iv measured after 24 hrs by immunoblotting analysis. Format: functional, organism-based. In outline: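 SCID mice bearing MOLM-16 tumors given a single iv dose of 50 mg/kg or dosing vehicle. Tumor lysates immunoblotted for STAT3, STAT1 and STAT6 at time points from 1 h to at least 24 h.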

The nature of data set [9]: Drug metabolism in complete cell culture medium assessed as (2-(((5S,8S,10aR)-8-(((S)-5-amino-1-(benzhydrylamino)-1,5-dioxopentan-2-yl)carbamoyl)-3-(8-(2-(2,6-dioxopiperidin-3-yl)-1-oxoisoindolin-4-yl)oct-7-ynoyl)-6-oxodecahydropyrrolo[1,2-a][1,5]diazocin-5-yl)carbamoyl)-1H-indole-5-carbonyl)phosphonic acid after 2 hrs. In short, it runs like this:
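Parent compound incubated in the cell culture medium used for the cellular assays, with or without cells, at 37 °C. Percentages of the hydrolysis product and the glutarimide ring-opened product measured at time points up to 96 h.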

In data set [10] the target is Protein cereblon/Signal transducer and activator of transcription 6 (Homo sapiens) (UniProt P42226+Q96SW2). In words: Protac activity at CRBN/STAT6 in human SUP-M2 cells assessed as STAT6 degradation at 0.25 to 100 uM incubated for 4 hrs by Western blot analysis. Particulars: SUPM2, dose 0.25-100 µM. Format: cell-based.
Sequence of Protein cereblon/Signal transducer and activator of transcription 6 (Homo sapiens) (P42226 2-847 limits assumed): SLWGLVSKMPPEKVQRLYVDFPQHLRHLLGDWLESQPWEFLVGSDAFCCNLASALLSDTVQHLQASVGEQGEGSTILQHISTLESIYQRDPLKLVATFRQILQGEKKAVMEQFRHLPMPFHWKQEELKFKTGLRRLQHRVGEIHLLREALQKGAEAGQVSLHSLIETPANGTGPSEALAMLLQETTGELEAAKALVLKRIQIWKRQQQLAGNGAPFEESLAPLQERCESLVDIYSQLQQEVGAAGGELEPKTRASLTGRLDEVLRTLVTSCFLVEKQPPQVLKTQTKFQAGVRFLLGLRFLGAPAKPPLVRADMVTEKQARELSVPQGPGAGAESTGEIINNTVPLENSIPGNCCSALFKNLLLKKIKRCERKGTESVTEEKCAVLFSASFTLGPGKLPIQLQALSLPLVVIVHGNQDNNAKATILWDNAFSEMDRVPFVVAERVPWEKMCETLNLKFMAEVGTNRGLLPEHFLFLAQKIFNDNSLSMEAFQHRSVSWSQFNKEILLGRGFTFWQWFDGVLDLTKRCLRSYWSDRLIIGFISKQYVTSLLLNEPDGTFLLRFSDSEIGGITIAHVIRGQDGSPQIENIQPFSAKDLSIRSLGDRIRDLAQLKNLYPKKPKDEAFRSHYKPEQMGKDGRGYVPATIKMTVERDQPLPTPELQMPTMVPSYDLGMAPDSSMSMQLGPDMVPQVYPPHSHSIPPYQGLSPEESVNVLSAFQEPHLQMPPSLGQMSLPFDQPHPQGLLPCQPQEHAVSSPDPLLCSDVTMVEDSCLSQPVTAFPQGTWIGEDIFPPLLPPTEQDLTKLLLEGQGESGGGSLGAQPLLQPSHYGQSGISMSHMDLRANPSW
Sequence of Protein cereblon/Signal transducer and activator of transcription 6 (Homo sapiens) (Q96SW2 whole entry partner): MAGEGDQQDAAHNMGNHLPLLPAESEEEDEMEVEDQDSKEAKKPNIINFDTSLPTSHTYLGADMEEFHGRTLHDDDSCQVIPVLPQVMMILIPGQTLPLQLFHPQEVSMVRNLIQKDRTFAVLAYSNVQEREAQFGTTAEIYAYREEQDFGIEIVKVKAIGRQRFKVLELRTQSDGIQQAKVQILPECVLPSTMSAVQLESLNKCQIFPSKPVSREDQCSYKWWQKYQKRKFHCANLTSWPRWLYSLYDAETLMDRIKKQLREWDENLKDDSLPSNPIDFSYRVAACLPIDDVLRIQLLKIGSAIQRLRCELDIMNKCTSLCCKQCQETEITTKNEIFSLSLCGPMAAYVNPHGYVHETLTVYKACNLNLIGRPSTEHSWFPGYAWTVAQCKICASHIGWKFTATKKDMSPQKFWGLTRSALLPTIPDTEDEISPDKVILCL
Data set [11] in a line: Drug metabolism buffer pH 8 assessed as conversion to 5-amino-4-(4-(8-((5S,8S,10aR)-8-((S)-5-amino-1-(benzhydrylamino)-1,5-dioxopentan-2-ylcarbamoyl)-6-oxo-5-(5-(phosphonocarbonyl)-1H-indole-2-carboxamido)octahydropyrrolo[1,2-a][1,5]diazocin-3(4H)-yl)-8-oxooct-1-ynyl)-1-oxoisoindolin-2-yl)-5-oxopentanoic acid measured upto 100 hrs by LC/MS/MS analysis. The conditions noted are these: time hrs <=100. In outline: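 Parent compound incubated in buffer at pH 4 or pH 8, at room temperature or 37 °C. Percentages of the parent, the hydrolysis product and the glutarimide ring-opened product followed over time, up to 96 h.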

For data set [12], the target named is Protein cereblon/Signal transducer and activator of transcription 4 (Homo sapiens) (UniProt Q96SW2+Q14765). In words: Protac activity at CRBN/STAT4 in human MOLM16 cells assessed as STAT4 degradation at 0.25 to 100 uM incubated for 4 hrs by Western blot analysis. Format: cell-based. Particulars: dose 0.25-100 µM. In short, it runs like this: as §3
Sequence of Protein cereblon/Signal transducer and activator of transcription 4 (Homo sapiens) (Q96SW2 whole entry, looked up, one chain of several): as the sequence (Q96SW2 whole entry partner) above
The target in data set [13] is Protein cereblon/Signal transducer and activator of transcription 2 (Homo sapiens) (UniProt Q96SW2+P52630). In words: Protac activity at CRBN/STAT2 in human SUP-M2 cells […] at 0.25 to 100 uM incubated for 4 hrs by Western blot analysis. The conditions noted are these: SUPM2, dose lower 0.25 µM. Format: cell-based.
Sequence of Protein cereblon/Signal transducer and activator of transcription 2 (Homo sapiens) (P52630 whole entry, looked up): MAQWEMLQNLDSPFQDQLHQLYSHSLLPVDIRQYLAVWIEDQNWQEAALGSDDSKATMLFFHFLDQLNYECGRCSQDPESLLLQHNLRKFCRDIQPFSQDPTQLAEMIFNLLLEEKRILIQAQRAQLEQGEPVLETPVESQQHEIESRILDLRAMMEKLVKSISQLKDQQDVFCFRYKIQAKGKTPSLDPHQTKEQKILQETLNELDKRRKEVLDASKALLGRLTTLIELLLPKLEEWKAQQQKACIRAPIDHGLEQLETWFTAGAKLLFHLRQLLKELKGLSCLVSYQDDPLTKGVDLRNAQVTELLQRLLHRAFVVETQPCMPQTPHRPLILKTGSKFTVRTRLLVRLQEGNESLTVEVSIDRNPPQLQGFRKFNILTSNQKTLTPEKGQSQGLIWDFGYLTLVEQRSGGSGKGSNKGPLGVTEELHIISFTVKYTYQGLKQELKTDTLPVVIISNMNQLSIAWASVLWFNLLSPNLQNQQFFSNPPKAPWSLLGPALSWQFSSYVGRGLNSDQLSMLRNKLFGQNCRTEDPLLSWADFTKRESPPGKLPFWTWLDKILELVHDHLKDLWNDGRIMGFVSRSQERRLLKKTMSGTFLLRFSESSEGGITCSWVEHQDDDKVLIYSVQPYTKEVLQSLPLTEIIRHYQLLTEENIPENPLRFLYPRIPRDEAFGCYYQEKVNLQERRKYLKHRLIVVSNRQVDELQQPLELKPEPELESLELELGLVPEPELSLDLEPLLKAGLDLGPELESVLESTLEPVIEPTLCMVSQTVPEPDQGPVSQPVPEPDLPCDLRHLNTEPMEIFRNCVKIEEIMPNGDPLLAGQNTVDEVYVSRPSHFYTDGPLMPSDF
Sequence of Protein cereblon/Signal transducer and activator of transcription 2 (Homo sapiens) (Q96SW2 whole entry, looked up): as the sequence (Q96SW2 whole entry partner) above

The source made the active and inactive calls. The rule behind the calls is not given here.

As a reminder, the Kd is the equilibrium constant for the complex coming apart. One may read the DC50 as the concentration at which degradation of the target reaches its halfway point. Lower therefore signals a more potent degrader.

Sequence of Signal transducer and activator of transcription 3 (P40763 whole entry): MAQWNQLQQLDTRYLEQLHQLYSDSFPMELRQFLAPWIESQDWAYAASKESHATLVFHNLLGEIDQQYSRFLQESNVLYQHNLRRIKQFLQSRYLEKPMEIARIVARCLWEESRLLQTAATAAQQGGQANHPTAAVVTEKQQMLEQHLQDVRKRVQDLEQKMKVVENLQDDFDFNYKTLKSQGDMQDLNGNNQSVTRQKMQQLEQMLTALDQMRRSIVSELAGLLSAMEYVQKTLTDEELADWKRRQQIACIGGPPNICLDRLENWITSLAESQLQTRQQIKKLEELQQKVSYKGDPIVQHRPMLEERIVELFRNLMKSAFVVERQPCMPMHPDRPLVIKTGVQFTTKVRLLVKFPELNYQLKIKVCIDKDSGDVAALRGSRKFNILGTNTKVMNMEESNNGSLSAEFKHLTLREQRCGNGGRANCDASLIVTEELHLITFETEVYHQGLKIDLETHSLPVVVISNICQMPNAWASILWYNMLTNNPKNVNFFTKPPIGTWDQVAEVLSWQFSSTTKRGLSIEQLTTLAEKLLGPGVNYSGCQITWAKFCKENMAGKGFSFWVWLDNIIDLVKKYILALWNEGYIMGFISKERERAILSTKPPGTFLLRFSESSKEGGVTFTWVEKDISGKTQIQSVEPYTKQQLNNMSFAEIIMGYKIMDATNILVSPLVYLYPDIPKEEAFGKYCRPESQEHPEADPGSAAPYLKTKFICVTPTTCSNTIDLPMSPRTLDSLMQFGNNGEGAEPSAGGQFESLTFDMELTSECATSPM

Regarding `NC(=O)CC[C@H](NC(=O)[C@@H]1CC[C@@H]2CCN(C(=O)CCCCCC#Cc3cccc4c3CN(C3CCC(=O)NC3=O)C4=O)C[C@H](NC(=O)c3cc4cc(C(=O)P(=O)(O)O)ccc4[nH]3)C(=O)N21)C(=O)NC(c1ccccc1)c1ccccc1` (stereo partly drawn), the Activity is reported as 100% in data set [1], “Non-Toxic” in data set [2], 87% in data set [4] and “Non-Toxic” in data set [6]. In addition, the Kd in data set [3] is above 10 nM. Moreover, the DC50 in data set [5] amounted to 120 nM. Further, in data set [7], the outcome was Active. Further, the result in data set [8] was inactive.

As to `NC(=O)CC[C@H](NC(=O)[C@@H]1CC[C@@H]2CCN(C(=O)CCCCCC#Cc3cccc4c3CN(C3CCC(=O)NC3=O)C4=O)C[C@H](NC(=O)c3cc4cc(C(F)(F)P(=O)(O)O)ccc4[nH]3)C(=O)N21)C(=O)NC(c1ccccc1)c1ccccc1` (stereo partly drawn), the figures for the Drug metabolism in [9] and in [11] were 50% and “Metabolite detected”, respectively. Besides, the result in [10], in data set [12] and in data set [13] was inactive.

(Values after ChEMBL document CHEMBL4706770, “SD-91 as A Potent and Selective STAT3 Degrader Capable of Achieving Complete and Long-Lasting Tumor Regression” (ACS Med Chem Lett, 2021).)
